Calls of active or inactive are those of the source. No cut-off for these calls is given here.

Results on 1 compound are retold here after ChEMBL document CHEMBL4190353, “Synthesis, structure-activity relationships and preliminary mechanism of action of novel water-soluble 4-quinolone-3-carboxamides as antiproliferative agents” (Eur J Med Chem, 2017).

Data set [1] is described as follows: Solubility in water. It is filed as physicochemical.
The subject of data set [2] is HCT-116. Kind of data set: Cytotoxicity against human HCT116 cells assessed as reduction in cell viability incubated for 24 hrs by CCK8 assay. The class given is functional, cell-based. An outline of the steps: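 Cells were seeded at 3×10^4 per well, grown 24 h, then exposed to increasing concentrations for 24 h. CCK-8 reagent was added for 1 h at 37 °C and absorbance was read at 450 nm. Cells were kept in McCoy's 5A with 10% FBS, and n=3.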
(In general: Formazan colour is commonly taken as a measure of viable cells.)

For data set [3], the system named is HCT-116. Kind of data set: Induction of apoptosis in human HCT116 cells assessed as viable cells level at 2 uM incubated for 24 hrs by Annexin V-FITC/PI staining based cytometry (reference value: 96.6%). The class given is functional.
The test system of data set [4] is HCT-116. Kind of data set: Induction of apoptosis in human HCT116 cells assessed as late apoptotic cells level incubated for 48 hrs by Annexin V-FITC/PI staining based cytometry (reference value: 0.0%). The class given is functional.
Data set [5] deals with HCT-116. Kind of data set: Induction of apoptosis in human HCT116 cells assessed as necrotic cells level pre-incubated with 20 uM pan-caspase inhibitor Z-VAD-FMK for 5 hrs followed by compound addition and further incubated for 48 hrs by Annexin V-FITC/PI staining based cytometry (reference value: 0.2%). The class given is functional. Further details: scale not given: the % may be the effect or the level left.

In data set [6] the test system is HCT-116. Kind of data set: Induction of apoptosis in human HCT116 cells assessed as increase in cleaved PARP level incubated for 48 hrs by Western blot method. It is filed as functional, cell-based. The method in brief: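 Lysates were made in SDS buffer (2% SDS, 50 mM Tris-HCl pH 6.8) and quantified by BCA. Equal protein was run on 10% SDS-PAGE and transferred to PVDF. Membranes were blocked in 5% milk, probed overnight at 4 °C for cleaved PARP (1:1000) with GAPDH (1:5000), and detected with HRP secondary antibody and ECL.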
For orientation: Immunoblotting shows a protein as a band on a membrane.

The subject of data set [7] is HCT-116. Kind of data set: Induction of apoptosis in Bax-/- human HCT116 cells assessed as viable cells level pre-incubated with 20 uM pan-caspase inhibitor Z-VAD-FMK for 5 hrs followed by compound addition and further incubated for 48 hrs by Annexin V-FITC/PI staining based cytometry (reference value: 92.9%). It is filed as functional.
In data set [8] the test system is HCT-116. The experiment in a line: Induction of apoptosis in human HCT116 cells assessed as increase in cleaved PARP level pre-treated with 7.5 mM GSH for 6 hrs followed by 4 to 8 uM compound addition and further incubated for 24 hrs by Western blot method. It is filed as functional, cell-based.

Consider `CCN(CC)CCCNC(=O)c1cn(CCCc2ccccc2)c2cc(Cl)ccc2c1=O.Cl`, for which the solubility in data set [1] was over 10000 µg/mL. Moreover, the “growth inhibition (GI)” value with HCT-116 [2] is “Dose-dependent effect”. The 50% inhibitory concentration (IC50) in the data set on HCT-116 [2] (HCT-116, 24 h) was 5.79 µM. Besides, the Activity in the data set on HCT-116 [3] was 79.3%; in the data set with HCT-116 [4] it was 3.2%; in the data set on HCT-116 [5], 3.5%; with HCT-116 [7] it was 87.7%. In the data set with HCT-116 [6], the result was Active. Further, in the data set on HCT-116 [8], the result was inactive.

By solubility is commonly meant how much of the substance goes into solution per volume. By IC50 is commonly meant the midpoint of a concentration-inhibition curve.
